In ChEMBL document CHEMBL1821679, “Targeting the heat shock protein 90 dimer with dimeric inhibitors” (J Med Chem, 2011):
Calls of active or inactive are those of the source. No cut-off for these calls is given here.

Columns and labels:
[1] = molecular target: T1, Heat shock protein HSP90 (Homo sapiens) (UniProt P07900+P08238); assay: Inhibition of Hsp90 in human MCF7 cells assessed as induction of Raf degradation at 5 fold IC50 after 24 hrs by Western blot method; assay type: cell-based
Summary of the method: (§1)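 MCF-7 cells treated 24 h with compound in DMSO (1% final); geldanamycin 500 nM served as positive control and DMSO as vehicle control. Cells harvested in cold PBS and lysed 1 h on ice in RIPA with 1 mM PMSF, 2 mM orthovanadate and protease inhibitors. Lysates clarified 14,000g, 15 min, 4 °C. Protein (20 µg, BCA) resolved under reducing conditions and blotted on PVDF for Her2, Raf and Akt, with actin as loading control. Detection by HRP secondary antibody and chemiluminescence.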

[2] = Antiproliferative activity against human PC3MM2 cells after 72 hrs by MTS/PMS assay; assay type: functional, cell-based; conditions: PC3MM2, 72 h
Summary of the method: (§2)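 Cells grown in medium with non-essential amino acids, 2 mM L-glutamine, streptomycin, penicillin and 10% FBS at 37 °C, 5% CO2; seeded 2000/well, attached overnight. Test agent added over a concentration range in DMSO (1% final), 72 h exposure. Viable cells counted by MTS/PMS read-out against 1% DMSO wells as 100% proliferation. IC50 taken as mean ± SD of at least two separate experiments, each in triplicate.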

[3] = molecular target: T1, Heat shock protein HSP90 (Homo sapiens); assay: Inhibition of Hsp90 in human MCF7 cells assessed as induction of Akt degradation at 0.5 fold IC50 after 24 hrs by Western blot method; assay type: cell-based; summary of the method: as §1
[4] = system: A549; assay: Antiproliferative activity against human A549 cells after 72 hrs by MTS/PMS assay; assay type: functional, cell-based; conditions: A549, 72 h; summary of the method: as §2
[5] = molecular target: T1, Heat shock protein HSP90 (Homo sapiens); assay: Inhibition of Hsp90 in human MCF7 cells assessed as induction of Akt degradation at 5 fold IC50 after 24 hrs by Western blot method; assay type: cell-based; summary of the method: as §1
[6] = system: MCF7; assay: Antiproliferative activity against human MCF7 cells after 72 hrs by MTS/PMS assay; assay type: functional, cell-based; conditions: MCF7, 72 h; summary of the method: as §2
[7] = molecular target: T1, Heat shock protein HSP90 (Homo sapiens); assay: Inhibition of Hsp90 in human MCF7 cells assessed as induction of Her2 degradation at 5 fold IC50 after 24 hrs by Western blot method; assay type: cell-based; summary of the method: as §1
[8] = molecular target: T1, Heat shock protein HSP90 (Homo sapiens); assay: Inhibition of Hsp90 in human MCF7 cells assessed as induction of Raf degradation at 0.5 fold IC50 after 24 hrs by Western blot method; assay type: cell-based; summary of the method: as §1
[9] = molecular target: T1, Heat shock protein HSP90 (Homo sapiens); assay: Inhibition of Hsp90 in human MCF7 cells assessed as induction of Her2 degradation at 0.5 fold IC50 after 24 hrs by Western blot method; assay type: cell-based; summary of the method: as §1
[10] = system: SK-BR-3; assay: Antiproliferative activity against human SKBR3 cells after 72 hrs by MTS/PMS assay; assay type: functional, cell-based; conditions: SK-BR-3, 72 h; summary of the method: as §2
[11] = system: HT-29; assay: Antiproliferative activity against human HT-29 cells after 72 hrs by MTS/PMS assay; assay type: functional, cell-based; conditions: HT-29, 72 h; summary of the method: as §2

SMILES	inhibition [1]	IC50 [2] [µM]	inhibition [3]	IC50 [4] [µM]	inhibition [5]	IC50 [6] [µM]	inhibition [7]	inhibition [8]	inhibition [9]	IC50 [10] [µM]	IC50 [11] [µM]
COc1c(OC2CCN(C)CC2)ccc2cc(NC(=O)CC/C=C/CCC(=O)Nc3cc4ccc(OC5CCN(C)CC5)c(OC)c4oc3=O)c(=O)oc12	inactive	0.06	inactive	1.22	inactive	1.12	inactive	inactive	inactive	2.22	
Cc1c(OC2CCN(C)CC2)ccc2cc(NC(=O)CCCC/C=C/CCCCC(=O)Nc3cc4ccc(OC5CCN(C)CC5)c(C)c4oc3=O)c(=O)oc12						0.73				0.51	
COc1cc(C(=O)Nc2cc3ccc(O[C@@H]4OC(C)(C)[C@H](OC)[C@@H](O)[C@H]4O)c(C)c3oc2=O)cc(-c2cc(OC)cc(C(=O)Nc3cc4ccc(O[C@@H]5OC(C)(C)[C@H](OC)[C@@H](O)[C@H]5O)c(C)c4oc3=O)c2)c1		12.5		28.9		1.85				1.95	11.7
COc1c(O[C@H]2OC(C)(C)[C@@H](OC)[C@H](O)[C@@H]2O)ccc2cc(NC(=O)CC/C=C/CCC(=O)Nc3cc4ccc(O[C@H]5OC(C)(C)[C@@H](OC)[C@H](O)[C@@H]5O)c(OC)c4oc3=O)c(=O)oc12						> 100				52	
Cc1c(OC2CCN(C)CC2)ccc2cc(NC(=O)CC/C=C\CCC(=O)Nc3cc4ccc(OC5CCN(C)CC5)c(C)c4oc3=O)c(=O)oc12		32.9		77.6		49.9				> 100	
CO[C@@H]1[C@@H](O)[C@@H](O)[C@H](Oc2ccc3cc(NC(=O)c4cccc(-c5cccc(C(=O)Nc6cc7ccc(O[C@@H]8OC(C)(C)[C@H](OC)[C@@H](O)[C@H]8O)c(C)c7oc6=O)c5)c4)c(=O)oc3c2C)OC1(C)C						1.26				0.86	
COc1ccc(C(=O)Nc2cc3ccc(OCCCN(C)C)c(C)c3oc2=O)cc1-c1cc(C(=O)Nc2cc3ccc(OCCCN(C)C)c(C)c3oc2=O)ccc1OC		52.3		93.5		11.7				9.5	62.7
CO[C@H]1[C@H](OC(=O)c2ccc(C)[nH]2)[C@H](O)[C@@H](Oc2ccc3c(O)c(NC(=O)c4c[nH]c(C(=O)Nc5c(O)c6ccc(O[C@H]7OC(C)(C)[C@@H](OC)[C@H](OC(=O)c8ccc(C)[nH]8)[C@@H]7O)c(C)c6oc5=O)c4C)c(=O)oc3c2C)OC1(C)C [COUMERMYCIN A1]						8.8				5	
COc1cc2cc(NC(=O)C/C=C/CC(=O)Nc3cc4cc(OC)c(OC5CCN(C)CC5)c(C)c4oc3=O)c(=O)oc2c(C)c1OC1CCN(C)CC1	Active	0.17	Active	1.25	Active	0.56	Active	Active	Active	0.27	
Cc1c(OC2CCN(C)CC2)ccc2cc(NC(=O)C/C=C/CC(=O)Nc3cc4ccc(OC5CCN(C)CC5)c(C)c4oc3=O)c(=O)oc12	Active	7.51	Active	21.5	Active	0.29	Active	Active	Active	0.18	7.1
COc1cc2cc(NC(=O)CCC/C=C/CCCC(=O)Nc3cc4cc(OC)c(OC5CCN(C)CC5)c(C)c4oc3=O)c(=O)oc2c(C)c1OC1CCN(C)CC1	Active	0.38	Active	37.7	Active	0.31	Active	Active	Active	0.22	
COc1ccc(C(=O)Nc2cc3ccc(OC4CCN(C)CC4)c(C)c3oc2=O)cc1-c1cc(C(=O)Nc2cc3ccc(OC4CCN(C)CC4)c(C)c3oc2=O)ccc1OC						14.2				4.98	
COc1c(O[C@H]2OC(C)(C)[C@@H](OC)[C@H](O)[C@@H]2O)ccc2cc(NC(=O)C/C=C/CC(=O)Nc3cc4ccc(O[C@H]5OC(C)(C)[C@@H](OC)[C@H](O)[C@@H]5O)c(OC)c4oc3=O)c(=O)oc12						> 100				> 100	
Cc1c(OC2CCN(C)CC2)ccc2cc(NC(=O)CCCCCCCCC(=O)Nc3cc4ccc(OC5CCN(C)CC5)c(C)c4oc3=O)c(=O)oc12		10.2		13.2		3.68				2.84	3.9
CO[C@H]1[C@H](O)[C@H](O)[C@@H](Oc2ccc3cc(NC(=O)C/C=C/CC(=O)Nc4cc5ccc(O[C@H]6OC(C)(C)[C@@H](OC)[C@H](O)[C@@H]6O)c(C)c5oc4=O)c(=O)oc3c2C)OC1(C)C						53.1				> 100	
COc1c(OC2CCN(C)CC2)ccc2cc(NC(=O)CCC/C=C/CCCC(=O)Nc3cc4ccc(OC5CCN(C)CC5)c(OC)c4oc3=O)c(=O)oc12	Active	0.05	Active	1.21	Active	0.88	Active	Active	Active	0.37	
COc1c(OC2CCN(C)CC2)ccc2cc(NC(=O)C/C=C/CC(=O)Nc3cc4ccc(OC5CCN(C)CC5)c(OC)c4oc3=O)c(=O)oc12	Active	8.63	Active		Active	1.46	Active	Active	Active	0.71	
Cc1c(OC2CCN(C)CC2)ccc2cc(NC(=O)CCCCC(=O)Nc3cc4ccc(OC5CCN(C)CC5)c(C)c4oc3=O)c(=O)oc12						2.46				1.26	
COc1cc2cc(NC(=O)CC/C=C/CCC(=O)Nc3cc4cc(OC)c(OC5CCN(C)CC5)c(C)c4oc3=O)c(=O)oc2c(C)c1OC1CCN(C)CC1	Active	4.86	Active	1.44	Active	1.31	Active	Active	Active	1.1	
COc1cc2cc(NC(=O)C/C=C/CC(=O)Nc3cc4cc(OC)c(O[C@H]5OC(C)(C)[C@@H](OC)[C@H](O)[C@@H]5O)c(C)c4oc3=O)c(=O)oc2c(C)c1O[C@H]1OC(C)(C)[C@@H](OC)[C@H](O)[C@@H]1O						168				106	
COc1cc(C(=O)Nc2cc3ccc(O[C@@H]4OC(C)(C)[C@H](OC)[C@@H](O)[C@H]4O)c(C)c3oc2=O)cc(-c2cc(C(=O)Nc3cc4ccc(O[C@@H]5OC(C)(C)[C@H](OC)[C@@H](O)[C@H]5O)c(C)c4oc3=O)ccc2OC)c1						38				28.5	
COc1ccc(C(=O)Nc2cc3ccc(OC(C)=O)c(C)c3oc2=O)cc1-c1cc(C(=O)Nc2cc3ccc(OC(C)=O)c(C)c3oc2=O)ccc1OC						> 100				11.8	
Cc1c(OC2CCN(C)CC2)ccc2cc(NC(=O)CCCCCCC(=O)Nc3cc4ccc(OC5CCN(C)CC5)c(C)c4oc3=O)c(=O)oc12		13.8		30.4		2.82				1.19	26.3
COc1cc2cc(NC(=O)CC/C=C/CCC(=O)Nc3cc4cc(OC)c(O[C@H]5OC(C)(C)[C@@H](OC)[C@H](O)[C@@H]5O)c(C)c4oc3=O)c(=O)oc2c(C)c1O[C@H]1OC(C)(C)[C@@H](OC)[C@H](O)[C@@H]1O						2.61				4.1	
CO[C@H]1[C@H](O)[C@H](O)[C@@H](Oc2ccc3cc(NC(=O)CC/C=C/CCC(=O)Nc4cc5ccc(O[C@H]6OC(C)(C)[C@@H](OC)[C@H](O)[C@@H]6O)c(C)c5oc4=O)c(=O)oc3c2C)OC1(C)C						3.9				1.5	
COc1ccc(C(=O)Nc2cc3cc(OC)c(O[C@@H]4OC(C)(C)[C@H](OC)[C@@H](O)[C@H]4O)c(C)c3oc2=O)cc1-c1cc(C(=O)Nc2cc3cc(OC)c(O[C@@H]4OC(C)(C)[C@H](OC)[C@@H](O)[C@H]4O)c(C)c3oc2=O)ccc1OC	Active		Active		Active	0.72	Active	Active	Active	0.11	
